Data published in paper PMC9177960 (Nucleic Acids Research, 2022).

Tests used:
[1] = target: T1, MurR (Escherichia coli, UniProt P77245); assay: ITC binding between MurR and ligands
T1 sequence (P77245 1-285): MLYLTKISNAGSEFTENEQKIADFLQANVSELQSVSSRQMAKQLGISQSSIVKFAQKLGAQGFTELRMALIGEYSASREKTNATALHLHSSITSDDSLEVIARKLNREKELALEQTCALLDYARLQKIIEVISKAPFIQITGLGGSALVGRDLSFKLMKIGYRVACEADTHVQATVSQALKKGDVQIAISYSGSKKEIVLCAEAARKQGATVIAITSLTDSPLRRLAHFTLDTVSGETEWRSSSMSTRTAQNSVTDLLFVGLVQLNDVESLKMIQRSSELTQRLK
Outline: (§1)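 MurR (wild type or point mutant) was expressed from pET28a in E. coli BL21(DE3), His6-tag removed with HRV3C, and gel-filtered. Protein at 50 µM in the cell; ligand at 500 µM in the syringe. Both were in 100 mM NaCl, 10 mM Tris-HCl pH 7.5, 1 mM DTT. Run at 25 °C, stirring 750 rpm, 120 s between injections. Data background-subtracted to give association constants; triplicate runs.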

[2] = system: MurR binding to the operator site; conditions: previous studies; cited from earlier work
[3] = target: T2, MurR/operator DNA complex (Escherichia coli, UniProt P77245); assay: EMSA of MurR with murR-murQ intergenic region DNA; type: biochemical; conditions: for effect on MurR-DNA binding at high concentration: EMSA, 1, 10, 20, 40 mM, effect of GlcNAc-6-P at 40 mM
T2 sequence (P77245 1-285): T1 sequence (P77245 1-285)

[4] = system: mutant MurR proteins; assay: ITC binding of GlcNAc-6-P to mutant MurR proteins; design: species or system Escherichia coli; conditions: mutant proteins of Supplementary Figure S14A and B
Outline: as §1

[5] = system: mutant MurR proteins/promoter DNA complexes; assay: EMSA of mutant MurR proteins with promoter DNA; type: biochemical, Escherichia coli; conditions: all MurR proteins (WT and mutants) at the tested concentrations
[6] = system: MurR-controlled eGFP expression (pUC19-murR-eGFP); assay: CFPS eGFP fluorescent quantitation assay, WT MurR; type: biochemical, Escherichia coli; conditions: plasmid 5.8 nM, protein 1:100 molar ratio, different ligand concentrations
Outline: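 Reporter plasmid: T7 promoter, RBS, eGFP coding sequence and the murQ–murR intergenic region. MurR proteins were expressed in E. coli BL21(DE3) with an N-terminal His6 tag, which was cleaved off by HRV3C protease, then purified by size exclusion. In cell-free protein synthesis, 5.8 nM plasmid was mixed with protein at a 1:100 plasmid:protein molar ratio and graded MurNAc-6-P or GlcNAc-6-P. eGFP fluorescence was read on a real-time PCR instrument, in triplicate.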

[7] = target: the molecule itself; assay: SEC + AUC
[8] = target: the molecule itself; assay: crystal structure

In the case of CC(=O)N[C@@H]1[C@@H](O)[C@H](O)[C@@H](CO)O[C@H]1O [GlcNAc, N-acetylglucosamine], the “interaction with MurR in ITC” value ([1]; ligand titrated into WT MurR) is listed as “no interaction” and the “effect on MurR binding to the operator” value [2] is listed as “no effect”.

For CC(=O)N[C@H]1C(O)O[C@H](CO)[C@@H](O)[C@@H]1O[C@H](C)C(=O)N[C@@H](C)C(=O)N[C@H](CCC(=O)O)C(N)=O (mixture of isomers) [muramyl dipeptide], the “effect on MurR binding to the operator” value [2] is given as “no effect”.

With O=S(=O)([O-])[O-].[Na+].[Na+] [sodium sulfate] the “effect on MurR-DNA binding at high concentration” value [3] was “not affected”.

In the case of CC(=O)N[C@H]1C(O)O[C@H](COP(=O)(O)O)[C@@H](O)[C@@H]1O (stereo partly shown) [GlcNAc-6-P, N-acetylglucosamine-6-phosphate], the Kd [1] is reported as 17.6 µM, the “association constant (Ka) values compared with WT MurR” value [4] is reported as “Smaller” and the “relief of the retardation of DNA migration” value ([3]; EMSA, 200 nM MurR, ligand 1, 10, 100, 1000 μM) is reported as “negligible”. For the same molecule, the “effect on MurR-DNA binding at high concentration” value [3] was “a certain portion of the DNA was dissociated from MurR”, the “sensitivity of MurR/DNA complexes to ligand” value [5] was “insensitive” and the “effect on eGFP fluorescence” value [6] was “made no visible difference”. The “effect on MurR binding to the operator” value [2] was “no effect”.

B1: full-length MurR (natural protein, Escherichia coli MG1655, UniProt P77245 1-285, looked up)
chain: T1 sequence (P77245 1-285)
For B1, the “stoichiometry N” value [7] was 4.

B2: truncated protein MurRT2 (D95 to K285) (domain or fragment, Escherichia coli MG1655, UniProt P77245 95-285, looked up)
chain: DDSLEVIARKLNREKELALEQTCALLDYARLQKIIEVISKAPFIQITGLGGSALVGRDLSFKLMKIGYRVACEADTHVQATVSQALKKGDVQIAISYSGSKKEIVLCAEAARKQGATVIAITSLTDSPLRRLAHFTLDTVSGETEWRSSSMSTRTAQNSVTDLLFVGLVQLNDVESLKMIQRSSELTQRLK
B2: binds [8].
